TPT1 inhibitor: C. albicans TPT1 enzyme inhibition | recombinant caTPT1, FP RNA substrate dephosphorylation | inhibition, % at 5 µM | hit rate 0.81% among 300,000 | AID 1962;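 active means inhibition above the mean of all tested compounds plus 3 SD, set per screening campaign, cut at about 24% in these data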;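 further: plate controls were DMSO alone for no effect and ferristatin control at 100 nM for full effect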
CSN deneddyl inh: inhibitors of human CSN-mediated cullin deneddylation | Purified CSN, SCF-Nedd8-OG deneddylation, fluorescence polarization | inhibition, % at 12.5 µM | hit rate 0.38% among 360,000 | Q92905;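 active means pattern-corrected inhibition above about 35%, with an unprinted fluorescence ratio check between 0.5 and 1.5, limit read from the data, passing the limit was not always enough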;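 further: 0% = enzyme with substrate and 100% = substrate without enzyme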
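Assay system: purified human Csn5 enzyme expressed in HEK293T cells; Input: 0.24 nM Csn5 enzyme, final concentration; Reagent: 10 nM SCFSkp2-Nedd8OG; Compound dosing: 12.5 µM single point; Times: reaction 90 min, room temperature; Technique: fluorescence polarization readout.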
CRFR2-BP ag: CRF-BP/CRF-R2 complex agonism; HEK293 CRF-R2/CRF-BP, calcium dye fluorescence (FLIPR); percent of saturating CRF peptide response; activation, % at 13.2 µM; hit rate 0.46% among 350,000; AID 588473;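 active means activation of at least 50%, plus an integration ratio under a set limit after plate pattern correction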;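 further: plate controls were neutral control wells without compound for no effect and CRF at EC100 for full effect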
CRFBP-R2 block: blocks CRF-induced signaling of the CRF-BP/CRF-R2 complex | AID 588475 | hit rate 0.59% among 350,000 | inhibition, % at 11.8 µM | HEK293 CRF-R2/CRF-BP, CRF-induced calcium fluorescence;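 active means inhibition of the ligand-induced calcium signal above about 50% at the single tested concentration, limit read from the data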
HNF4A DNA FP: change in binding of human HNF4 alpha to DNA; HNF4a-FITC DNA binding, fluorescence polarization, 1 h; activity change, % at 10 µM; P41235; hit rate 0.3% among 360,000; in the data active means activity change above about 30%, passing the limit was not always enough
Target sequence (P41235 whole entry, looked up): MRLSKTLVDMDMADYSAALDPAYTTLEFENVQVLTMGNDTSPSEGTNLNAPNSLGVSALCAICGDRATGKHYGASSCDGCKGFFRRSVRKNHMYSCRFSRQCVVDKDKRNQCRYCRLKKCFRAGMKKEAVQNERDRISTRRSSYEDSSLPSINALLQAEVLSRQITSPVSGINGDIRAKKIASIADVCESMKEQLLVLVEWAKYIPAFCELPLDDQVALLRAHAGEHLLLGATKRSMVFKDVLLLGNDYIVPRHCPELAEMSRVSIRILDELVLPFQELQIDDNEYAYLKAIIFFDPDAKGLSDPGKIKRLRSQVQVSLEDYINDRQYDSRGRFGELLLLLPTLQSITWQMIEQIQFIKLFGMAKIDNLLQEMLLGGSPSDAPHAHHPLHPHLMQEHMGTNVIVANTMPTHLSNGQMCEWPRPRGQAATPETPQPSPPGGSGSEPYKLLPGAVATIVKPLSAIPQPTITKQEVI
Rpn11 inh: inhibitors of human proteasome Rpn11 | O00487 | human 26S proteasome, Ub4-pepOG fluorescence polarization; 20S core pre-blocked with epoxomicin | calls only at 20 µM | hit rate 0.59% among 360,000 | AID 588493;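 active means inhibition at 20 µM, scaled to each plate's controls, above about 33%, limit read from the data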
Numbers without * were called inactive; i = inactive; / = not tested or not shown. Rows were chosen to be rich in hits. Some 2.3% of all compounds tested hit in one or more screens of this group.

SMILES	TPT1 inhibitor	CSN deneddyl inh	CRFR2-BP ag	CRFBP-R2 block	HNF4A DNA FP	Rpn11 inh
COC(=O)[C@@]12C[C@@H](CC(=O)N3CCC(c4ccccc4)CC3)C(=O)N(Cc3ccco3)C1=CCC(C)(C)C2	/	121*	/	/	4	/
COc1cc(/C=C2\SC(=S)N(N3CCOCC3)C2=O)ccc1O	15	8	7	-12	-10	i
CCOc1ccccc1N(CC(=O)N1CCC(C(N)=O)CC1)S(=O)(=O)c1ccc(SC)cc1	3	-5	-1	75*	1	i
CC1(C)C(=O)Nc2ccccc2N1C(=O)COC(=O)c1cc([N+](=O)[O-])ccc1N	1	-5	-1	1	0	i
COc1ccc(C=C2C(=O)c3ccccc3C2=O)cc1O	5	2	-1	66*	3	i
O=C1ON=C(c2ccccc2)/C1=C/c1ccc(O)cc1	0	1	10	-16	-3	i
CCOC(=O)Nc1ccc(Oc2ccccc2)cc1	0	-6	1	57*	-5	i
COc1ccc(N/C(C)=C/C(=O)c2ccccc2)cc1	0	-9	0	-7	1	i
Cc1ccc(C2=NN(S(C)(=O)=O)C(c3cccs3)C2)cc1 (stereo not given)	-1	-7	-4	4	-7	i
C/C(=N/NC(=O)Cc1cccc2ccccc12)c1cccs1	-3	2	0	12	2	i
Cc1ccc(C(=O)N/C(=C\c2cn(C)c3ccccc23)C(=O)NCCCN2CCOCC2)cc1	3	-5	0	101*	1	i
Cc1[nH]c2ccccc2c1C(=O)CSc1ccc(Cl)cc1	4	2	-2	-8	-4	i
COc1ccccc1N(CC(=O)N1CCCC1)S(=O)(=O)c1ccc(C)cc1	-3	1	0	22	2	i
COc1ccc(NC(=O)CSc2nnc(NC(C)=O)s2)c([N+](=O)[O-])c1	-4	-1	0	-6	-2	i
Cn1c(/C=C/c2ccc([N+](=O)[O-])o2)nc2ccccc2c1=O	-40	29	4	5	59*	/
CCOc1ccc(OCCSc2nc(N)cc(=O)[nH]2)cc1	-3	6	2	59*	2	i
COc1ccc(-c2noc(C(=O)NCc3ccc(F)cc3)n2)cc1OC	1	3	0	60*	1	i
COc1ccc(CNC(=O)CCC(=O)c2ccc(C)cc2)cc1OC	1	1	-1	7	-1	i
CCc1ccccc1NC(=O)CN1CCN(CC(=O)Nc2ccc3c(c2)OC2(CCCCC2)O3)CC1	/	46*	-1	-2	0	i
CN1C(=O)C(C)(C)c2cc(S(=O)(=O)N3CCN(c4ccccc4F)CC3)ccc21	-2	-1	1	24	-1	i
CCCOC(=O)c1cc(-c2ccc(/C=C3/C(=O)N(C)C(=O)C(C#N)=C3C)o2)ccc1Cl	24*	9	0	14	3	i
COc1cc(C)c(C(C)C)cc1S(=O)(=O)n1cnc(C)c1	0	1	-1	20	1	i
Cn1c(C(=O)N2CCCC(C(=O)NCCN3CCOCC3)C2)cc2sccc21 (stereo not given)	-5	1	-5	10	0	i
CCN1/C(=C/C=C/c2sc3ccccc3[n+]2CC)Sc2ccccc21	-79	105	0	2	94	/
CCNC(=O)C1(C)CCN(C(=O)c2cc(C)oc2C)C1 (stereo not given)	/	0	/	/	-1	i
SMILES	TPT1 inhibitor	CSN deneddyl inh	CRFR2-BP ag	CRFBP-R2 block	HNF4A DNA FP	Rpn11 inh
CCNC(=S)NNC(=O)c1cccn(Cc2ccc(Cl)cc2Cl)c1=O	1	0	61*	-87	0	i
CC(N=Cc1cccc(O)c1O)c1ccccc1 (stereo not given)	-10	21	1	-1	-6	i
Cc1ccc(N2C(=O)c3sc4nnc(C)c(=O)n4c3C2=O)cc1	1	0	-1	52*	3	i
Cc1occc1C(=O)NC(C)C12CC3CC(CC(C3)C1)C2 (stereo not given)	5	-18	-21	52*	1	i
N#Cc1c(NC(=O)CSc2ncccn2)oc(-c2ccccc2)c1-c1ccccc1	7	-2	1	-17	2	i
Cc1cc(C)c(C)c(S(=O)(=O)NNC(=O)c2cccc(S(=O)(=O)N3CCOCC3)c2)c1C	-1	-1	-4	14	2	i
O=C(NC(Nc1nc2ccc([N+](=O)[O-])cc2s1)(C(F)(F)F)C(F)(F)F)c1cccnc1	6	2	57*	60*	3	i
COc1ccccc1/C=C1\SC(=S)N(C(C(=O)O)c2ccccc2)C1=O (stereo not given)	4	1	-1	6	-7	i
CC(C)CCOc1ccc(C2=NNC(=O)CC2)cc1	-5	2	-1	0	3	i
COc1ccc(/C=C2\SC(=S)N(CCC(=O)N3CCCCC3)C2=O)cc1	-3	1	0	-10	0	i
O=C(Nn1c(C2CCCCC2)nc2ccccc2c1=O)c1ccc([N+](=O)[O-])cc1	0	2	2	1	3	i
CN(C)c1ccc(N=Cc2nc(-c3ccccc3)oc2O)cc1	-104	-48	161*	-172	-57	i
CC(C)C1C(=O)N(Cc2cn(CCC3OCCO3)nn2)CCS(=O)(=O)N1Cc1ccc(-c2ccccc2Cl)cc1 (stereo not given)	/	-1	/	/	6	i
Clc1ccc(-c2nnc(NCc3ccccc3)c3ccccc23)cc1	-3	-2	-2	52*	4	i
CCN(CC)C(=O)CCn1nc(-c2ccc(C)cc2)c2ccccc2c1=O	4	1	-3	-17	3	i
Cn1c(COc2ccccc2)nnc1SCC(=O)c1cccc([N+](=O)[O-])c1	-3	1	1	59*	0	i
Cc1c(C(=O)Nc2c(F)cccc2F)sc2ncn(CC(=O)N3CCCCC3)c(=O)c12	4	-2	-1	78*	0	i
Cc1ccc2cc3c(N)c(C(=O)N4CC(=O)Nc5ccccc54)sc3nc2c1	34*	/	/	/	/	/
COc1ccccc1/C=C/[C@@H]1C[C@H]2CN(Cc3cccc(Cl)c3)C(=O)[C@]23CCCN13	5	5	1	-19	5	i
COc1ccc(OC)c(NC(=O)CSc2ncnc3c2cnn3-c2ccccc2Cl)c1	-5	5	0	56*	3	i
CCOC(=O)c1sc(NC(=O)c2cccc(S(=O)(=O)N3CCN(C)CC3)c2)cc1C	1	3	-2	67*	2	i
O=C(NC1CCCCC1)c1cccs1	1	-3	0	-8	2	i
CN(C(=O)c1ccc(S(=O)(=O)NC2CCCC2)cc1)C1CCCCC1	5	-4	51*	-75	-2	i
Cc1c(NC(=O)C2CCCN2S(=O)(=O)c2ccccc2)c(=O)n(-c2ccccc2)n1C (stereo not given)	-1	57*	2	-3	2	i
